ChEMBL document CHEMBL3271964, “Synthesis and biological activity of new 2-nitroimidazole derivatives” (J Med Chem, 1978)
Converted amounts (≈) assume the structure as drawn.

Columns and labels:
[1] = test system: Staphylococcus aureus; assay: Antimicrobial activity against Staphylococcus aureus Tour by microtitre method; assay type: functional
[2] = test system: Streptococcus pyogenes; assay: Antimicrobial activity against Streptococcus pyogenes C 203 by microtitre method; assay type: functional
[3] = test system: Clostridium perfringens; assay: Antimicrobial activity against Clostridium perfringens ISS 30543 by broth dilution method; assay type: functional
[4] = test system: Mycoplasmoides gallisepticum; assay: Antimicrobial activity against Mycoplasma gallisepticum S6 Weybridge by broth dilution method; assay type: functional
[5] = test system: Trichomonas vaginalis; assay: Antimicrobial activity against Trichomonas vaginalis by broth dilution method; assay type: functional
[6] = test system: Trichomonas vaginalis; assay: Antimicrobial activity against Trichomonas vaginalis infected in po dosed mouse; assay type: functional
Procedure, shortened: (§1)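 Mice infected subcutaneously, then dosed orally. Vehicle depended on compound: suspension in aqueous 0.75% sodium carboxymethylcellulose, DMF-H₂O, DMF-phosphate buffer pH 7.38, or water. ED₅₀ determined, with metronidazole run in parallel. The relative value is ED₅₀ (test) / ED₅₀ (metronidazole).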

[7] = test system: Trichomonas vaginalis; assay: Antimicrobial activity against Trichomonas vaginalis infected in po dosed mouse relative to metronidazole; assay type: functional; procedure, shortened: as §1
[8] = Therapeutic index, ratio of LD50 for po dosed mouse to ED50 for Trichomonas vaginalis infected in po dosed mouse; assay type: organism-based; conditions: in vivo, read-out: Ratio LD50/ED50
Procedure, shortened: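 Ratio of two mouse values, both dosed orally. The LD50 comes from acute toxicity, with compounds suspended in aqueous 0.5% Methocel 90-HG. The ED50 comes from subcutaneous T. vaginalis infection treated orally. The ED50 vehicle varied by compound: suspension in aqueous 0.75% sodium carboxymethylcellulose, DMF-H2O, DMF-phosphate buffer pH 7.38, or H2O.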

[9] = test system: Mus musculus; assay: Toxicity in CF1 mouse assessed as change in sleeping time at 1 mg/kg, po administered 30 mins prior to hexobarbital sodium challenge relative to vehicle-treated control; assay type: organism-based; set-up: dose 1 mg/kg, route oral; conditions: in vivo, 0.5 h
[10] = Solubility of the compound in water; assay type: physicochemical; conditions: buffer
[11] = Acute toxicity in po dosed mouse; assay type: organism-based; conditions: in vivo
Procedure, shortened: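 Acute toxicity in mice by the oral route. Compounds were given as suspensions in aqueous 0.5% Methocel 90-HG.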

| Structure (SMILES) | MIC [1] [µg/mL] | MIC [2] [µg/mL] | MIC [3] [µg/mL] | MIC [4] [µg/mL] | MIC [5] [µg/mL] | ED50 [6] [mg/kg] | Ratio ED50 [7] | selectivity ratio [8] | Activity [9] [%] | solubility [10] | LD50 [11] [mg/kg] |
| --- | --- | --- | --- | --- | --- | --- | --- | --- | --- | --- | --- |
| Cn1c(C(C)(C)O)cnc1[N+](=O)[O-] | 100 (≈ 540 µM) | > 300 | 25 (≈ 135 µM) | 40 (≈ 216 µM) | 25 (≈ 135 µM) | 1.65 | 0.28 | 423 | – | – | – |
| Cn1c(C(C)(C)OC(=O)Nc2ccccc2)cnc1[N+](=O)[O-] | > 100 | > 100 | 3.1 (≈ 10.2 µM) | 25 (≈ 82.2 µM) | 100 (≈ 329 µM) | 28.8 | 2.88 | – | – | – | – |
| CN(C)CCCN1c2ccccc2Sc2ccc(Cl)cc21.Cl [CHLORPROMAZINE HYDROCHLORIDE] | – | – | – | – | – | – | – | – | 57.7 | – | – |
| CS(=O)(=O)[O-].Cn1c(C(C)(C)[n+]2ccccc2)cnc1[N+](=O)[O-] | > 100 | > 100 | > 100 | > 100 | > 100 | > 40 | >4 | – | – | soluble | – |
| CC(CO)c1cnc([N+](=O)[O-])n1C (stereo not given) | 25 (≈ 135 µM) | 200 (≈ 1080 µM) | 0.8 (≈ 4.32 µM) | 50 (≈ 270 µM) | 25 (≈ 135 µM) | > 10 | >0.7 | – | – | – | – |
| Cn1c(C(C)(C)OC(N)=O)cnc1[N+](=O)[O-] | > 100 | 100 (≈ 438 µM) | 10 (≈ 43.8 µM) | > 100 | 10 (≈ 43.8 µM) | 5.74 | 0.4 | 156 | – | – | 900 |
